{"data": "Experimental data collected from several papers", "ABHD6": "Monoacylglycerol lipase ABHD6 (ABHD6, Homo sapiens, UniProt Q9BV23)", "Cathepsin F": "Cathepsin F (Homo sapiens, UniProt Q9UBX1)", "note": "Each line is one published result; the experiments were not run side by side."}
{"Compound": "Cn1cc(-c2cccc(N3CCc4c(sc5c4CC(C)(C)C5)C3=O)c2CO)cc(Nc2ccncn2)c1=O", "target": "Mast/stem cell growth factor receptor Kit (KIT, Homo sapiens, UniProt P10721, V654A)", "test": "enzyme activity, inhibitor", "conditions": "1 µM", "inhibition": "-7%"}
{"Compound": "CN(C(=O)Oc1nsnc1N1CCCCC1)c1ccc(C#N)cc1", "target": "ABHD6", "test": "enzyme activity, inhibitor, fluorescence", "conditions": "1 µM, lysate", "inhibition": "15%"}
{"Compound": "CN(CCN1CCC(OC(=O)Nc2ccccc2-c2ccccc2)CC1)C(=O)c1ccc(CN2CCC(C(N)=O)CC2)cc1", "target": "Histamine H2 receptor (Cavia porcellus, UniProt P47747)", "test": "ligand displacement, radioligand", "conditions": "1 µM", "inhibition": "22%"}
{"Compound": "CCN(CC)CCCC[C@H](NC(=O)[C@H](CC(C)C)NC(=O)[C@H](C)NC(=O)[C@H](Cc1ccccc1)NC(=O)c1ccc(C(C)(C)C)cc1)C(=O)N[C@@H](CO)C(=O)OC", "target": "5-hydroxytryptamine receptor 5A (HTR5A, Homo sapiens, UniProt P47898)", "test": "ligand displacement, radioligand", "conditions": "10 µM", "inhibition": "7%"}
{"Compound": "C[C@H](C(=O)N[C@H]1COc2ccccc2[C@@H]1S(C)(=O)=O)c1ccc(F)cc1", "target": "D(4) dopamine receptor (DRD4, Homo sapiens, UniProt P21917, del265-296)", "test": "cell-free assay", "conditions": "10 µM", "inhibition": "10%"}
{"Compound": "CCOC(=O)c1ccc(OC(=O)CCCCCNC(=N)N)cc1", "target": "Cathepsin F", "test": "enzyme activity, inhibitor", "conditions": "10 µM", "inhibition": "2%"}
{"Compound": "C#Cc1n[nH]c2c(-c3cn([C@@H](C)c4ccccn4)c(=O)[nH]c3=O)cc(F)cc12", "target": "Calcium/calmodulin-dependent protein kinase type 1 (CAMK1, Homo sapiens, UniProt Q14012)", "test": "enzyme activity, inhibitor", "conditions": "0.1 µM", "inhibition": "5.7%"}
{"Compound": "COc1ccccc1N(C)C(=O)Oc1nsnc1N1CCCCC1", "target": "ABHD6", "test": "enzyme activity, inhibitor, fluorescence", "conditions": "1 µM, lysate", "inhibition": "11%"}
{"Compound": "COc1ccc(S(=O)(=O)N2CCCCC2)cc1C", "target": "D(4) dopamine receptor (DRD4, Homo sapiens, UniProt P21917)", "test": "ligand displacement, radioligand", "conditions": "10 µM", "inhibition": "< 30%"}
{"Compound": "CN(C)C(=O)COC(=O)Cc1ccc(OC(=O)c2ccc(NC(=N)N)cc2)cc1", "target": "Cathepsin F", "test": "enzyme activity, inhibitor", "conditions": "10 µM", "inhibition": "0%"}
{"Compound": "C#Cc1n[nH]c2c(-c3cn([C@@H](C)c4ccccc4)c(=O)[nH]c3=O)cc(F)cc12", "target": "RAC-beta serine/threonine-protein kinase (AKT2, Homo sapiens, UniProt P31751)", "test": "enzyme activity, inhibitor", "conditions": "0.1 µM", "inhibition": "4%"}
{"Compound": "N=C(N)c1ccc2cc(OC(=O)c3ccc(N=C(N)N)cc3)ccc2c1", "target": "Cathepsin F", "test": "enzyme activity, inhibitor", "conditions": "10 µM", "inhibition": "0%"}
{"Compound": "Cn1cc(-c2cc(F)cc(N3CCn4c(cc5c4CCCC5)C3=O)c2CO)cc(Nc2ccc(N3CCN(C4COC4)CC3)cn2)c1=O", "target": "Beta-adrenergic receptor kinase 1 (GRK2, Homo sapiens, UniProt P25098)", "test": "enzyme activity, inhibitor", "conditions": "0.1 µM", "inhibition": "-1%"}
